This is a sample that favours compounds with a hit; in the whole collection about 3.3% have one here.
rCAG binder = binds r(CAG) RNA repeats; r(CAG) RNA repeat, TO-PRO-1 dye displacement fluorescence; inhibition, % at 3 µM; 1.3% of 370,000 active; AID 651821;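 active = inhibition above the plate cutoff, the mean of all test compounds on that plate plus 3 SD, cut at about 35% in these data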;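 note: higher means more dye released from RNA so lower well fluorescence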
SIAE inh = human SIAE inhibition, primary screen; 0.69% of 370,000 active; inhibition, % at 9.66 µM; SIAE FP-Rh probe binding, fluorescence polarization;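 active = inhibition above a cutoff: mean of compounds within the control limits plus 3 SD of those, cut at about 17% in these data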
Target sequence (Q9HAT2 whole entry, looked up): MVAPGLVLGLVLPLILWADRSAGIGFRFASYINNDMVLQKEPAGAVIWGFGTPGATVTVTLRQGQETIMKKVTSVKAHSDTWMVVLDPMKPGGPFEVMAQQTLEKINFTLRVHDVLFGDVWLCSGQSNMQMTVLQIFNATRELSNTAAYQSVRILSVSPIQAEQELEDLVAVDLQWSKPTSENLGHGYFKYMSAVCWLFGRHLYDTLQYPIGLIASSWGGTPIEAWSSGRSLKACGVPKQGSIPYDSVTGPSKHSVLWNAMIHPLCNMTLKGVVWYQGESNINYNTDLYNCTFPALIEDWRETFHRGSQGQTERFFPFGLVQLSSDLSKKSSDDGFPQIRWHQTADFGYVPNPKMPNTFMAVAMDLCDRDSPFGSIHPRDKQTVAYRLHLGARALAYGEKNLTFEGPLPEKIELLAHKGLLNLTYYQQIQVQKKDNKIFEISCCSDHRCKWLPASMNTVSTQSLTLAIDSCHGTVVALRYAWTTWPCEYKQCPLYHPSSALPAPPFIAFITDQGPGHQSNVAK
TCR-CD3 inh = human TCR-CD3 binding inhibition. TAMRA-labeled TCR probe fluorescence, biochemical. 0.37% of 360,000 active. AID 651800. inhibition, % at 9.4 µM; in the data active = inhibition above about 19%;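 note: recombinant mutant TCR 2C K166C tagged with TAMRA read by polarization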
mABHD4 FP = ABHD4 (mouse) inhibition, primary FP screen; inhibition, % at 8.92 µM; 0.54% of 370,000 active; purified mABHD4, FP-Rh probe fluorescence polarization; AID 720543; Q8VD66;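 active = inhibition exceeding the mean over every tested compound plus 3 SD, cut at about 30% in these data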
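assay system = mABHD4 protein | compound dosing = single nominal dose of 8.92 µM, 0.89% DMSO final | read-out basis = percent inhibition of probe binding, normalized to plate controls | schedule = Enzyme–compound pre-incubation 45 min, then probe 60 min, both 25 °C | detection = fluorescence polarization, excitation 525 nm, emission 598 nm, BODIPY TMR filters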
PRMT1 FP inh = blocks human protein arginine methyltransferase 1. AID 652257. inhibition, % at 2.79 µM. 1.3% of 370,000 active. recombinant PRMT1, activity-based probe fluorescence polarization. Q99873;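 active = inhibition above about 21% made by adding two undisclosed values, limit read from the data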
rCAG binder conf = r(CAG) RNA repeat binding, confirmation. shares compounds with rCAG binder. TO-PRO-1 dye displacement fluorescence. inhibition, % at 3 µM. 70% of 4,300 active;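 active = inhibition above a per-plate cutoff, the mean inhibition of sample wells plus 3 SD, cut at about 35% in these data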;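 note: loss of TO-PRO-1 fluorescence as compound displaces dye from 1x1 AA loop RNA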
DNA CAG counter = counter-screen for rCAG RNA binders: DNA CAG dye complex inhibitors; 94% of 4,300 active; d(CAG) DNA oligo TO-PRO-1 dye displacement, fluorescence; shares compounds with rCAG binder; inhibition, % at 3 µM;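 active = inhibition above its plate's cutoff, the mean test-well inhibition plus 3 SD, cut at about 4.8% in these data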;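 note: hits displace the dye from DNA and so lower well fluorescence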
PRMT1 confirm = confirmation of human PRMT1 inhibitors; shares compounds with PRMT1 FP inh; recombinant His-PRMT1, activity-based probe fluorescence polarization; inhibition, % at 2.79 µM; 42% of 3,300 active; AID 687036;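 active = mean inhibition across replicates above the hit cutoff derived for the earlier primary screen, cut at about 22% in these data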
mABHD4 conf = confirmation of mouse ABHD4 inhibitors; inhibition, % at 8.92 µM; AID 720658; purified mABHD4, FP-Rh probe fluorescence polarization; shares compounds with mABHD4 FP; 55% of 1,800 active;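 active = mean inhibition across replicates above the hit cutoff set in the primary screen, cut at about 30% in these data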
SIAE inh conf = confirmation of human SIAE inhibitors | shares compounds with SIAE inh | SIAE FP-Rh activity-based probe, fluorescence polarization | inhibition, % at 9.66 µM | 13% of 2,300 active;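 active = mean inhibition of the replicates above the hit cutoff set in the primary screen, cut at about 17% in these data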;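 note: inhibitors lower polarization as more probe stays unbound to SIAE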
Numbers stand for hits.

`CCOC(=O)c1ccc(NC(=O)CSc2nnc(SCc3cccc4ccccc34)s2)cc1` gave rCAG binder inactive, SIAE inh inactive, mABHD4 FP inactive and PRMT1 FP inh inactive.
For CC(C)(C)OC(=O)NCCCc1ccc2c(c1)[C@]1(CCC[C@@H](OCc3ccccc3)[C@@H]1NC(=O)CCc1ccccc1)C(=O)N2Cc1ccccc1 the results were rCAG binder inactive, SIAE inh inactive, mABHD4 FP inactive and PRMT1 FP inh inactive.
Screening COc1cc(C2c3sc(=O)[nH]c3SC3C(=O)N(c4ccc(Br)cc4)C(=O)C32)ccc1O (stereo unspecified) returned rCAG binder 37.8, SIAE inh inactive, TCR-CD3 inh inactive, mABHD4 FP 33.9, PRMT1 FP inh inactive, rCAG binder conf inactive, DNA CAG counter 8.2 and mABHD4 conf inactive.
Screening CN(Cc1ccccc1)S(=O)(=O)c1cccc(C(=O)OCc2cccc(C(F)(F)F)c2)c1 returned rCAG binder inactive, SIAE inh inactive, mABHD4 FP inactive and PRMT1 FP inh inactive.
COc1ccccc1NS(=O)(=O)c1ccc(N/N=C/c2ccccc2OCC(=O)O)c([N+](=O)[O-])c1 was read as rCAG binder 92.1, SIAE inh inactive, TCR-CD3 inh inactive, mABHD4 FP 60.3, PRMT1 FP inh inactive, rCAG binder conf 90.3, DNA CAG counter 66.5 and mABHD4 conf 61.3.
For CC/C(=N\Nc1ccc([N+](=O)[O-])cc1[N+](=O)[O-])c1ccc(O)cc1 the results were rCAG binder inactive, SIAE inh inactive, TCR-CD3 inh inactive, mABHD4 FP inactive and PRMT1 FP inh inactive.
`CCc1ccc2[nH]c3nc(N/N=C/c4ccc(O)cc4O)nnc3c2c1` gave rCAG binder 56.8, SIAE inh 30.2, TCR-CD3 inh inactive, mABHD4 FP inactive, PRMT1 FP inh inactive, rCAG binder conf 34.6, DNA CAG counter 22.3 and SIAE inh conf 29.5.
O=C(NC1CCCCN(Cc2cccc(C(F)(F)F)c2)C1=O)c1c(F)cccc1F (stereo unspecified) was read as rCAG binder inactive, SIAE inh inactive, mABHD4 FP inactive and PRMT1 FP inh inactive.
`COc1ccccc1CNC(=O)N1CCN(Cc2nc3ccccc3c(=O)[nH]2)CC1` gave rCAG binder inactive, SIAE inh inactive, mABHD4 FP inactive and PRMT1 FP inh inactive.
CCOC(=O)c1c(-c2ccccc2)csc1NC(=O)/C(C#N)=C/c1ccc(O)c(OC)c1 was read as rCAG binder 44.7, SIAE inh 18.9, TCR-CD3 inh inactive, mABHD4 FP inactive, PRMT1 FP inh inactive, rCAG binder conf 87.1, DNA CAG counter 59.7 and SIAE inh conf inactive.
For COc1ccc(C2C(C(=O)Nc3ccc(C)c(C)c3)CCC(=O)N2c2ccc(OC)cc2)cc1 (stereo unspecified) the results were rCAG binder inactive, SIAE inh inactive, mABHD4 FP inactive and PRMT1 FP inh inactive.
O=C(COC(=O)c1c2c(nc3ccccc13)/C(=C\c1ccco1)CC2)NC1CCCC1 was read as rCAG binder 59.9, SIAE inh 22.5, TCR-CD3 inh inactive, mABHD4 FP 62.6, PRMT1 FP inh 27.7, rCAG binder conf 58.9, DNA CAG counter 32.6, PRMT1 confirm inactive, mABHD4 conf 32.4 and SIAE inh conf inactive.
Screening COc1ccc(-c2csc(NS(=O)(=O)c3ccc([N+](=O)[O-])cc3)n2)cc1 returned rCAG binder 70, SIAE inh inactive, TCR-CD3 inh inactive, mABHD4 FP 37, PRMT1 FP inh inactive, rCAG binder conf 57, DNA CAG counter 23 and mABHD4 conf 34.

Screening data as filed in PubChem BioAssay.
